DENV2 CPE rescue – inhibitors of DENV2 cytopathic effect. DENV2-infected cells, cytopathic effect rescue, plate reader. 1.7% of 350,000 active. CPE inhibition, % at 9.99 µM. AID 651640; in the data active = CPE inhibition above about 20%, passing the limit was not always enough; inconclusive = no clear call, values can overlap the other calls; tested in BHK-21 cells;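 note: 0% = median of neutral control wells and 100% = median of positive control wells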
PGC1a acetyl inh – lowers PGC1a acetylation signal in U2OS cells; inhibition, % at 15.6 µM; AlphaScreen anti-acetyl-lysine; with virally co-expressed GCN5 acetyltransferase; 0.17% of 350,000 active; AID 651687;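 active = every replicate shows inhibition of at least 40%; inconclusive = mean inhibition at least 40% but some replicate below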;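 note: 0% = neutral control wells and 100% = positive control wells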
PglD inh – PglD (C. jejuni) enzyme inhibition; purified PglD enzyme, DTNB colorimetric CoA detection; inhibition, % at 12.5 µM; 0.098% of 360,000 active; in the data active = inhibition above about 16%, passing the limit was not always enough; inconclusive = no clear call, values can overlap the other calls
Env fusion inh – blocks HIV Env-driven cell-cell fusion; HeLa-JRFL Env/CEM21 cell fusion, luciferase; inhibition, % at 12.3 µM; 1.1% of 360,000 active;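 active = mean replicate inhibition score of at least 50 and every replicate individually at or above 50; inconclusive = only one of the two criteria met; inactive = mean below 50 and not all replicates reaching 50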;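 note: 0% = plate neutral controls and 100% = maraviroc near 300 nM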
FN deposit inh – fibronectin deposition inhibition. AID 743247. inhibition, % at 12.6 µM. 0.086% of 350,000 active. AH1F fibroblasts, Alexa488-fibronectin deposition fluorescence, overnight;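 active = mean inhibition across replicates of 30% or more, regardless of how many single replicates reach that level; inconclusive = mean under 30% yet at least half of replicates reach 30%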;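 note: positive control wells lacked labelled fibronectin entirely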
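Material: AH1F fibroblast monolayer depositing Alexa488-labelled fibronectin into matrix / Amount: 10000 AH1F cells per well / Signal: fluorescence 485/525 nm / Medium: DMEM, 2% serum / Compound: single dose, pinned / Incubation: 1 h cell adhesion before compound, then overnight fibronectin incubation / Reagent: Alexa488-FN, 24 nM final / Read-out: inhibition of fibronectin deposition signal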
Ecoli rRNA inh – selective bacterial rRNA inhibition in E. coli; E. coli WT GFP vs humanized-ribosome RFP mutants, fluorescence, 24 h; active compounds read low; DMSO median 0, no signal -100; GFP signal change (wild-type ribosome), % (concentration not given with the values); 1.6% of 350,000 active;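 active = significant combined selectivity score with lowered wild-type GFP, culture density cut under 30%, mutant RFP and density less affected; inactive = any of these conditions unmet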
An asterisk follows results filed as active; ? = inconclusive; / = not tested or not shown; ! = repeats disagree; [ ] = remark or other dose. Compounds with a hit are over-represented: about 3.5% of the library has one in this group of screens.

SMILES	DENV2 CPE rescue	PGC1a acetyl inh	PglD inh	Env fusion inh	FN deposit inh	Ecoli rRNA inh
COc1ccc(S(=O)(=O)N(C)C[C@@H]2Oc3ccc(NC(=O)Nc4ccc5c(c4)OCO5)cc3C(=O)N([C@H](C)CO)C[C@H]2C)cc1	?	0	2	4[16.7 µM]	3	-5
C[C@H](CO)N1C[C@H](C)[C@H](CN(C)C(=O)Nc2ccc(C(F)(F)F)cc2)OCCCC[C@H](C)Oc2ccc(NS(=O)(=O)c3ccc(F)cc3)cc2C1=O	82*	7	3	59*[16.7 µM]	-1	7
CC(=O)N(C)C[C@@H]1Oc2cc(C#Cc3ccccn3)ccc2S(=O)(=O)N([C@@H](C)CO)C[C@H]1C	8	8	0	-11[16.7 µM]	/	1
COc1ccc(CC(=O)NNC(=S)Nc2ccccc2)cc1Cl	-2	1	/	1	-12	-27*
CN(CC(=O)Nc1ccc(F)c(F)c1F)c1ncnc2sccc12	31*	9	/	27	0	-7
CCCC#Cc1ccc2c(c1)O[C@H](CN(C)CC1CCOCC1)[C@H](C)CN([C@@H](C)CO)S2(=O)=O	0	-8	1	/	/	0
C[C@H](CO)N1C[C@H](C)[C@H](CN(C)S(=O)(=O)c2cn(C)cn2)Oc2ccc(N(C)C)cc2CC1=O	5	5	1	3[16.7 µM]	1	3
O=C(OCc1cc([N+](=O)[O-])cc2c1OCOC2)c1ccc2ccccc2n1	1	/	/	-6	/	6
CO[C@H]1CC[C@H]2CCOc3ccc(C#N)cc3C(=O)N(C)C[C@H](c3ccccc3)CC(=O)N(C)C[C@@H]1O2	-8	/	1	-14[16.7 µM]	-3	2
COC1=CC(=O)c2c(ccc3ncnc(N)c23)C1=O	-1	66*	/	76*	31*	/
C[C@H](CO)N1C[C@H](C)[C@@H](CN(C)C(=O)CCN2CCCCC2)Oc2ncc(C#CCN(C)C)cc2C1=O	11	2	-3	4[16.7 µM]	8	1
Cc1cccc(N(Cc2cc(=O)[nH]c3ccccc23)C(=O)CCl)c1	8	/	/	82*	-7	7
COc1ccc(CN(C)C[C@H]2Oc3c(NC(=O)Nc4ccc(F)cc4)cccc3C(=O)N([C@@H](C)CO)C[C@@H]2C)cc1	2	0	-13	/	/	0
COc1ccc(NC(=O)Nc2ccc3c(c2)C(=O)N([C@@H](C)CO)C[C@H](C)[C@@H](CN(C)S(=O)(=O)c2ccccc2)OCCCC[C@H](C)O3)cc1	-5	-14	0	-2[16.7 µM]	-3	-1
C=C1[C@@H](O)[C@H](Cc2ccccc2)N(Cc2ccccc2Br)S1(=O)=O	3	/	4	6	4	-23*
C[C@H]1CN([C@@H](C)CO)C(=O)Cc2cc(NC(=O)Nc3cccc4ccccc34)ccc2O[C@H]1CN(C)Cc1ccc(C(F)(F)F)cc1	33*	-4	2	3[16.7 µM]	/	0
Cc1nc2ccc(C(=O)NC(C)(C)C)cn2c1N(C)C(=O)CCc1ccccc1	35*	/	-7	-8	1	0
N#Cc1ccc(-c2ccc([C@H]3[C@@H](CO)N4C(=O)CN(C(=O)C5CCCC5)C[C@@H]34)cc2)cc1	7	-15	/	/	-1	-1
Nc1cc2[nH]c(=O)c3ccccc3c2cc1Br	-1	/	/	10	13	14
O=C1C(Oc2ccccc2)C(c2cccs2)N1Cc1ccc2c(c1)OCO2 (stereo not drawn)	/	/	3	/	/	/
COc1ccc(NS(=O)(=O)c2ccc3c(c2)OCCO3)cc1OC	-1	21	3	93*	11	5
COc1ccc(S(=O)(=O)Nc2ccc3c(c2)CC(=O)N([C@@H](C)CO)C[C@@H](C)[C@H](CN(C)C(=O)NC(C)C)O3)cc1	35*	4	2	-8[16.7 µM]	-16	5
CCOC(=O)c1ccc(NC(=S)NCCc2ccc(OC)c(OC)c2)cc1	-7	/	/	11	2	-28*
O=C(C[C@H]1C[C@@H]2c3cc(NC(=O)NC4CCCC4)ccc3O[C@@H]2[C@H](CO)O1)NC1CCCCC1	-3	2	-1	5[16.7 µM]	-6	1
COc1cccc(NC(=O)Nc2cccn(Cc3ccc(C)cc3)c2=O)c1	3	/	/	0	-1	-29*
SMILES	DENV2 CPE rescue	PGC1a acetyl inh	PglD inh	Env fusion inh	FN deposit inh	Ecoli rRNA inh
COc1ccc(NC(=O)Nc2ccc3c(c2)C(=O)N([C@H](C)CO)C[C@@H](C)[C@H](CN(C)Cc2ccc4c(c2)OCO4)OCCCC[C@@H](C)O3)cc1	24*	-3	2	20[16.7 µM]	/	7
CCC(=O)N1CC2(C1)[C@H](c1ccc(-c3ccc(F)cc3)cc1)[C@@H](CO)N2C(=O)CC	-11	-1	/	/	3	-3
CCn1c(SC(C)C(=O)NCC2CCCO2)nc2scc(-c3ccccc3)c2c1=O (stereo not drawn)	-13	/	/	-3	-5	-2
O=C(NCCO)c1ccc2c3n(nc2c1)-c1ccccc1CO3	69*	6	3	-115	4	2
CCCNC(=S)NNC(=O)c1cc(C2CC2)nc2ccccc12	25*	/	-4	-13	/	0
CC1=C/C(=N\OS(=O)(=O)c2ccccc2)C(C)=CC1=O	/	60*	-4	/	/	5
CCS(=O)(=O)N1CC(=O)N2[C@H](CO)[C@@H](c3ccc(C#CC4CC4)cc3)[C@H]2C1	-11	-5	/	/	0	2
C[C@@H]1CN([C@@H](C)CO)C(=O)c2cc(-c3ccccc3)cnc2O[C@@H]1CN(C)Cc1ccccc1	6	9	0	-10[16.7 µM]	38*	1
COc1ccc(Br)cc1[C@H]1[C@H]2C=CC[C@@H](C)[C@@H]2C(=O)N1Cc1ccccc1	66*	/	3	28	6	2
COc1ccccc1CNC(=O)C[C@H]1CC[C@@H](NC(=O)CN(C)C)[C@H](CO)O1	18	3	2	0[16.7 µM]	/	-2
O=C(Nc1cc(Cl)ccn1)C1(c2ccccc2)CC1(Cl)Cl (stereo not drawn)	?	1	3	-5	8	-42*
CC(C)C1CC(CCNCc2ccc(N(C)C)cc2)(c2ccccc2)CCO1 (stereo not drawn)	10	/	10	/	-8	-37
CCNC(=O)N(CC)C[C@H]1N[C@@](C)(C(=O)OC)[C@H]2C(=O)N(C)C(=O)[C@@H]12	46*	12	-1	2	1	-4
C[C@H]1CCCCO[C@@H](CN(C)C(=O)c2ccncc2)[C@@H](C)CN([C@@H](C)CO)C(=O)c2cc(NC(=O)NC3CCCCC3)ccc2O1	21*	14	-1	-3[16.7 µM]	/	5
COc1ccc(NC(=O)Nc2ccc3c(c2)CC(=O)N([C@@H](C)CO)C[C@@H](C)[C@@H](CN(C)S(=O)(=O)c2ccc(F)cc2)O3)cc1	29*	-2	-1	12[16.7 µM]	4	5
